Data published in ChEMBL document CHEMBL1132220 (J Med Chem, 1999).
Bridge positions count the residues as written; N and C are the ends. Square brackets hold non-standard residues; d marks the D form. Peptide text beside a SMILES is read from it. Phe(4-Cl) = N[C@@H](Cc1ccc(Cl)cc1)C(=O)O; 2Nal = N[C@@H](Cc1ccc2ccccc2c1)C(=O)O; 3Pal = N[C@@H](Cc1cccnc1)C(=O)O; Tle = CC(C)(C)[C@H](N)C(=O)O; Nle = CCCC[C@H](N)C(=O)O

Assays:
[1] = target: Somatostatin receptor; assay: Antagonism of in vitro SRIF inhibition of GH release in rat in vitro pituitary cell assay; type: functional, cell-based; settings: pituitary gland cell
In short: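 Dispersed adult male rat anterior pituitary cells (trypsin/DNase), about 200 000 cells/well, cultured 4–5 days at 37 °C. GH measured by double-antibody RIA. IC50 versus SRIF, mean ± SEM of n dose–response curves.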

[2] = target: Somatostatin receptor type 5 (Homo sapiens, UniProt P35346); assay: The compound was tested for binding affinity against human Somatostatin receptor type 5
Chain of Somatostatin receptor type 5 (P35346 whole entry): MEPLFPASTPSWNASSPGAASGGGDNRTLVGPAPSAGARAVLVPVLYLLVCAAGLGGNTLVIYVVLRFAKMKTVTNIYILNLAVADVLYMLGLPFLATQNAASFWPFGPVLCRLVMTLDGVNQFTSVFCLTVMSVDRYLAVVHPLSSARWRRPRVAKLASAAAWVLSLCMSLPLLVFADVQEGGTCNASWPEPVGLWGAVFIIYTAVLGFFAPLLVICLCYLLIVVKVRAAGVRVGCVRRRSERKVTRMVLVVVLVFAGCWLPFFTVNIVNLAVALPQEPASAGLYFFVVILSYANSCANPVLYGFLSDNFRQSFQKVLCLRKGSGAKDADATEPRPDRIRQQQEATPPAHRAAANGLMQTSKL
In short: (§1)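 Membranes from CHO-K1 cells transfected with the cloned human receptor. Terminated by filtration on PEI-soaked GF/C filters. Nonspecific binding defined with 1.0 μM SRIF. Mean ± SEM; single values are from one experiment.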

[3] = target: Somatostatin receptor type 1 (Homo sapiens, UniProt P30872); assay: The compound was tested for binding affinity against human Somatostatin receptor type 1; in short: as §1
Chain of Somatostatin receptor type 1 (P30872 whole entry): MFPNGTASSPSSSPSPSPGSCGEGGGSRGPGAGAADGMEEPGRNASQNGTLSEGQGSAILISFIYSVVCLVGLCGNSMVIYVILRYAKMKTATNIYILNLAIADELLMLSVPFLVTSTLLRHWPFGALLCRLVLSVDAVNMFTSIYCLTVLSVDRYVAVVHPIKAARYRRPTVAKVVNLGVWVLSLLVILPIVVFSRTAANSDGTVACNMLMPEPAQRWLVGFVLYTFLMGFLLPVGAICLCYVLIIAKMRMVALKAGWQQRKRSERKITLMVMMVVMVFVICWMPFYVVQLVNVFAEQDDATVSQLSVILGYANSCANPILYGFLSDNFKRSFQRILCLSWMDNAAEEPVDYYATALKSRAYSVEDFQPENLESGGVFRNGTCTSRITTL

[4] = target: Somatostatin receptor type 3 (Homo sapiens, UniProt P32745); assay: The compound was tested for binding affinity against human Somatostatin receptor type 3
Chain of Somatostatin receptor type 3 (P32745 whole entry): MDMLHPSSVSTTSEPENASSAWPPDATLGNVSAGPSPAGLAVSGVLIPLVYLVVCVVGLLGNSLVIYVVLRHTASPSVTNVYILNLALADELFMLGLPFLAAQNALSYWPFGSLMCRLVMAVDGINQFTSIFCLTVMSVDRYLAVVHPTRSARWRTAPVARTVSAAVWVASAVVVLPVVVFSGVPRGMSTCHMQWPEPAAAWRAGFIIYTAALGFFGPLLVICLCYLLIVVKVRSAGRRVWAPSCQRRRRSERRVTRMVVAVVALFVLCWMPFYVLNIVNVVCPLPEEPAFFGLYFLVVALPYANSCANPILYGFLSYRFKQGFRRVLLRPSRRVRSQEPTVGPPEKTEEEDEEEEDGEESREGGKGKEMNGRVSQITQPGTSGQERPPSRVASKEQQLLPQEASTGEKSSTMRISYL
In short: (§2)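 CHO-K1 cells stably transfected (calcium phosphate) with cloned human sst3 or sst4. Membranes made in ice-cold 50 mM Tris-HCl, resuspended in 10 mM Tris-HCl, then incubated 30 min at 37 °C with 0.05 nM [125I]Tyr11-SRIF in HEPES pH 7.4 with BSA, MgCl2 and protease inhibitors. Filtered on GF/C; nonspecific binding with 1.0 µM SRIF. Mean ± SEM, or one experiment.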

[5] = target: Somatostatin receptor type 4 (Homo sapiens, UniProt P31391); assay: The compound was tested for binding affinity against human Somatostatin receptor type 4; in short: as §2
Chain of Somatostatin receptor type 4 (P31391 whole entry): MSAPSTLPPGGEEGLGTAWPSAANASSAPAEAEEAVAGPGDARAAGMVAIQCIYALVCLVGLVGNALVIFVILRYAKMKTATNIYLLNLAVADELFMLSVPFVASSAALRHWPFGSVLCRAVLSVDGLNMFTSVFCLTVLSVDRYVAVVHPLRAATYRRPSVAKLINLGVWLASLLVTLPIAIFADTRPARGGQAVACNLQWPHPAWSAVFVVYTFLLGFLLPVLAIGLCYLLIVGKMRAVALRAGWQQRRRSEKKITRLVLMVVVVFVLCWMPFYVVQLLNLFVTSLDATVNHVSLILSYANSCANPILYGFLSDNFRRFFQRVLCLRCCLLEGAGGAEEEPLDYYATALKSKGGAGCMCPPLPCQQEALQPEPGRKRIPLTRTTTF

[6] = target: Somatostatin receptor type 2 (Homo sapiens, UniProt P30874); assay: The compound was tested for binding affinity against human Somatostatin receptor type 2
Chain of Somatostatin receptor type 2 (P30874 whole entry): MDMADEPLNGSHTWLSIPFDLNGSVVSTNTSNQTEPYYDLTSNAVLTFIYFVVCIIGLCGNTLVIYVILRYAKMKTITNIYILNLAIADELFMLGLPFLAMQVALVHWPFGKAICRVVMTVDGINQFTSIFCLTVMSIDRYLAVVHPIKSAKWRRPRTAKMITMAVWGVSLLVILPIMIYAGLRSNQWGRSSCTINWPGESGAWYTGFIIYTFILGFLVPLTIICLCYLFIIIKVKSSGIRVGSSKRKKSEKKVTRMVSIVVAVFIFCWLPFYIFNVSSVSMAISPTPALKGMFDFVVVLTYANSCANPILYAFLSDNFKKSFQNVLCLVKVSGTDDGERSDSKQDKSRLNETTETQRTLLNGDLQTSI
In short: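 Membranes from CHO-K1 cells transfected with the cloned human sst2. Incubated 30 min at 37 °C with 0.05 nM [125I]MK-678 in HEPES pH 7.4 with BSA, MgCl2, Trasylol, bacitracin and PMSF. Filtration on PEI-soaked GF/C filters. Nonspecific binding defined with 1.0 μM SRIF. Mean ± SEM; single values are from one experiment.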

SMILES | IC50 [1] | Ki [2] | Ki [3] | Ki [4] | Ki [5] | Ki [6]
NCCCC[C@@H]1NC(=O)[C@@H](Cc2c[nH]c3ccccc23)NC(=O)[C@H](Cc2cccnc2)NC(=O)[C@@H](NC(=O)[C@@H](N)Cc2ccc3ccccc3c2)CSSC[C@@H](C(=O)N[C@@H](Cc2ccc3ccccc3c2)C(N)=O)NC(=O)CNC1=O | 1.51 µM |  |  |  |  | 
CC(C)[C@H]1NC(=O)[C@H](CCCCN)NC(=O)[C@@H](Cc2c[nH]c3ccccc23)NC(=O)[C@H](Cc2cccnc2)NC(=O)[C@@H](NC(=O)[C@H](N)Cc2ccc(F)cc2)CSSC[C@H](C(=O)N[C@H](Cc2ccc(F)cc2)C(N)=O)NC1=O | 0.074 µM |  |  |  |  | 
C[C@@H](O)[C@@H]1NC(=O)[C@H](CCCCN)NC(=O)[C@@H](Cc2c[nH]c3ccccc23)NC(=O)[C@@H](Cc2ccccn2)NC(=O)C(NC(=O)[C@@H](N)Cc2ccc(Cl)cc2)CSSCC(C(=O)N[C@@H](Cc2ccc3ccccc3c2)C(N)=O)NC1=O (stereo in doubt) [listing 1 of 2 here] | 0.0027 µM |  |  |  |  | 
CC(C)[C@H]1NC(=O)[C@H](CCCCN)NC(=O)[C@@H](Cc2c[nH]c3ccccc23)NC(=O)[C@H](Cc2cccnc2)NC(=O)[C@@H](NC(=O)[C@@H](N)Cc2c(F)c(F)c(F)c(F)c2F)CSSC[C@H](C(=O)N[C@@H](Cc2c(F)c(F)c(F)c(F)c2F)C(N)=O)NC1=O | 0.292 µM |  |  |  |  | 
CC(C)[C@H]1NC(=O)[C@H](CCCCN)NC(=O)[C@@H](Cc2c[nH]c3ccccc23)NC(=O)[C@H](Cc2cccnc2)NC(=O)[C@@H](NC(=O)[C@@H](N)Cc2cccc(F)c2)CSSC[C@H](C(=O)N[C@@H](Cc2cccc(F)c2)C(N)=O)NC1=O | 0.077 µM |  |  |  |  | 
CC(C)[C@H]1NC(=O)[C@H](CCCCN)NC(=O)[C@@H](Cc2c[nH]c3ccccc23)NC(=O)[C@H](Cc2c[nH]cn2)NC(=O)C(NC(=O)[C@@H](N)Cc2c(F)c(F)c(F)c(F)c2F)CSSCC(C(=O)N[C@@H](Cc2c(F)c(F)c(F)c(F)c2F)C(N)=O)NC1=O (stereo in doubt) | 2.41 µM |  |  |  |  | 
CC(C)[C@@H]1NC(=O)[C@H](CCCCN)NC(=O)[C@@H](Cc2c[nH]c3ccccc23)NC(=O)[C@H](Cc2cccnc2)NC(=O)[C@H](NC(=O)[C@@H](N)Cc2ccc(Br)cc2)CSSC[C@@H](C(=O)N[C@@H](Cc2ccc(Br)cc2)C(N)=O)NC1=O |  | 0.066 µM | 0.374 µM | 0.057 µM | 3.31 µM | 0.016 µM
CC(C)C[C@@H]1NC(=O)[C@H](CCCCN)NC(=O)[C@@H](Cc2c[nH]c3ccccc23)NC(=O)[C@H](Cc2cccnc2)NC(=O)[C@H](NC(=O)[C@@H](N)Cc2ccc3ccccc3c2)CSSC[C@@H](C(=O)N[C@@H](Cc2ccc3ccccc3c2)C(N)=O)NC1=O |  | 0.968 µM | 0.415 µM | 0.243 µM | 0.728 µM | 0.543 µM
CC(C)[C@@H]1NC(=O)[C@H](CCCCN)NC(=O)[C@@H](Cc2c[nH]c3ccccc23)NC(=O)[C@H](Cc2cccnc2)NC(=O)[C@H](NC(=O)[C@@H](N)Cc2ccc(C#N)cc2)CSSC[C@@H](C(=O)N[C@@H](Cc2ccc(C#N)cc2)C(N)=O)NC1=O |  | 0.304 µM | > 1 µM | 0.103 µM | > 1 µM | 0.099 µM
C[C@@H]1NC(=O)[C@H](CCCCN)NC(=O)[C@@H](Cc2c[nH]c3ccccc23)NC(=O)[C@H](Cc2cccnc2)NC(=O)[C@H](NC(=O)[C@@H](N)Cc2ccc3ccccc3c2)CSSC[C@@H](C(=O)N[C@@H](Cc2ccc3ccccc3c2)C(N)=O)NC1=O |  | 1.86 µM | 1.2 µM | 0.379 µM | > 1 µM | 0.203 µM
CC(C)[C@H]1NC(=O)[C@H](CCCCN)NC(=O)[C@@H](Cc2c[nH]c3ccccc23)NC(=O)[C@H](Cc2c[nH]cn2)NC(=O)C(NC(=O)[C@@H](N)Cc2ccc(F)cc2)CSSCC(C(=O)N[C@@H](Cc2ccc(F)cc2)C(N)=O)NC1=O (stereo in doubt) |  | 0.173 µM | 1.95 µM | 0.269 µM | 0.847 µM | 0.031 µM
CC(C)[C@@H]1NC(=O)[C@H](CCCCN)NC(=O)[C@@H](Cc2c[nH]c3ccccc23)NC(=O)[C@H](Cc2cccnc2)NC(=O)[C@H](NC(=O)[C@@H](N)Cc2ccc3ccccc3c2)CSSC[C@@H](C(=O)N[C@@H](Cc2ccc(F)cc2)C(N)=O)NC1=O |  | 0.376 µM | 1.06 µM | 0.166 µM | > 1 µM | 0.069 µM
CCCC[C@@H]1NC(=O)[C@H](CCCCN)NC(=O)[C@@H](Cc2c[nH]c3ccccc23)NC(=O)[C@H](Cc2cccnc2)NC(=O)[C@H](NC(=O)[C@@H](N)Cc2ccc3ccccc3c2)CSSC[C@@H](C(=O)N[C@@H](Cc2ccc3ccccc3c2)C(N)=O)NC1=O (H-[2Nal][dC][3Pal][dW]K[Nle]C[2Nal]-NH2; disulfide 2-7) |  | 0.814 µM | 0.845 µM | 0.126 µM | 0.672 µM | 0.076 µM
CC(C)[C@@H]1NC(=O)[C@H](CCCCN)NC(=O)[C@@H](Cc2c[nH]c3ccccc23)NC(=O)[C@H](Cc2cccnc2)NC(=O)[C@H](NC(=O)[C@@H](N)Cc2ccc3ccccc3c2)CSSC[C@@H](C(=O)N[C@H](C(N)=O)C(c2ccccc2)c2ccccc2)NC1=O |  | 0.725 µM | > 1 µM | 1.6 µM | > 1 µM | 0.037 µM
CC(C)[C@@H]1NC(=O)[C@H](CCCCN)NC(=O)[C@@H](Cc2c[nH]c3ccccc23)NC(=O)[C@H](Cc2cccnc2)NC(=O)[C@H](NC(=O)[C@@H](N)Cc2ccc(Cl)cc2)CSSC[C@@H](C(=O)N[C@@H](Cc2ccc3ccccc3c2)C(N)=O)NC1=O |  | 0.24 µM | > 1 µM | 0.085 µM | 1.59 µM | 0.025 µM
CC(C)[C@@H]1NC(=O)[C@H](CCCCN)NC(=O)[C@@H](Cc2c[nH]c3ccccc23)NC(=O)[C@H](Cc2cccnc2)NC(=O)[C@H](NC(=O)[C@@H](N)Cc2ccccc2F)CSSC[C@@H](C(=O)N[C@@H](Cc2ccccc2F)C(N)=O)NC1=O |  | 1.58 µM | 0.186 µM | 0.385 µM | > 1 µM | 0.241 µM
CC(C)(C)[C@@H]1NC(=O)[C@H](CCCCN)NC(=O)[C@@H](Cc2c[nH]c3ccccc23)NC(=O)[C@H](Cc2cccnc2)NC(=O)[C@H](NC(=O)[C@@H](N)Cc2ccc3ccccc3c2)CSSC[C@@H](C(=O)N[C@@H](Cc2ccc3ccccc3c2)C(N)=O)NC1=O (H-[2Nal][dC][3Pal][dW]K[Tle]C[2Nal]-NH2; disulfide 2-7) |  | 0.631 µM | > 1 µM | 0.371 µM | 0.145 µM | 0.035 µM
CC(C)[C@@H]1NC(=O)[C@H](CCCCN)NC(=O)[C@@H](Cc2c[nH]c3ccccc23)NC(=O)[C@H](Cc2cccnc2)NC(=O)[C@H](NC(=O)[C@@H](N)Cc2ccc(F)cc2)CSSC[C@@H](C(=O)N[C@@H](Cc2ccc(F)cc2)C(N)=O)NC1=O |  | 0.369 µM | 0.435 µM | 0.12 µM | > 1 µM | 0.02 µM
CC(C)[C@@H]1NC(=O)[C@H](CCCCN)NC(=O)[C@@H](Cc2c[nH]c3ccccc23)NC(=O)[C@H](Cc2cccnc2)NC(=O)[C@H](NC(=O)[C@H](N)Cc2ccc(F)cc2)CSSC[C@@H](C(=O)N[C@H](Cc2ccc(F)cc2)C(N)=O)NC1=O |  | 0.694 µM | > 1 µM | 0.838 µM | > 1 µM | 0.106 µM
CC(C)[C@@H]1NC(=O)[C@H](CCCCN)NC(=O)[C@@H](Cc2c[nH]c3ccccc23)NC(=O)[C@H](Cc2ccc(O)c(I)c2)NC(=O)C(NC(=O)[C@@H](N)Cc2ccc3ccccc3c2)CSSCC(C(=O)N[C@@H](Cc2ccc3ccccc3c2)C(N)=O)NC1=O (stereo in doubt) |  | 0.468 µM | > 1 µM | 0.482 µM | > 1 µM | 0.194 µM
C[C@@H](O)[C@@H]1NC(=O)[C@H](CCCCN)NC(=O)[C@@H](Cc2c[nH]c3ccccc23)NC(=O)[C@@H](Cc2ccccn2)NC(=O)C(NC(=O)[C@@H](N)Cc2ccc(Cl)cc2)CSSCC(C(=O)N[C@@H](Cc2ccc3ccccc3c2)C(N)=O)NC1=O (stereo in doubt) [listing 2 of 2 here] |  | 0.07 µM | 1.03 µM | 0.053 µM | > 1 µM | 0.014 µM
CC(C)(C)[C@@H]1NC(=O)[C@H](CCCCN)NC(=O)[C@@H](Cc2c[nH]c3ccccc23)NC(=O)[C@H](Cc2cccnc2)NC(=O)[C@H](NC(=O)[C@H](N)Cc2ccc(Cl)cc2)CSSC[C@@H](C(=O)N[C@H](Cc2ccc(Cl)cc2)C(N)=O)NC1=O |  | 0.153 µM | > 1 µM | 1.19 µM | 2.88 µM | 0.056 µM
CC(C)[C@@H]1NC(=O)[C@H](CCCCN)NC(=O)[C@@H](Cc2c[nH]c3ccccc23)NC(=O)[C@H](Cc2cccnc2)NC(=O)[C@H](NC(=O)[C@@H](N)Cc2ccc(F)cc2)CSSC[C@@H](C(=O)N[C@@H](Cc2ccc3ccccc3c2)C(N)=O)NC1=O |  | 0.287 µM | 0.484 µM | 0.271 µM | > 1 µM | 0.035 µM
CC(C)(C)[C@@H]1NC(=O)[C@H](CCCCN)NC(=O)[C@@H](Cc2c[nH]c3ccccc23)NC(=O)[C@H](Cc2cccnc2)NC(=O)[C@H](NC(=O)[C@@H](N)Cc2ccc(Cl)cc2)CSSC[C@@H](C(=O)N[C@@H](Cc2ccc3ccccc3c2)C(N)=O)NC1=O (H-[Phe(4-Cl)][dC][3Pal][dW]K[Tle]C[2Nal]-NH2; disulfide 2-7) |  | 0.52 µM | > 1 µM | 0.1 µM | 0.895 µM | 0.012 µM
